# Tests used:
# Staphylococcus aureus [1] = assay: Minimum inhibitory concentration against Staphylococcus aureus 10649 (erythromycin susceptible strain); assay type: functional
# How it was run: (§1)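 MICs were determined by agar dilution following National Committee for Clinical Laboratory Standards recommendations. Values are in µg/mL.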
# Streptococcus pneumoniae [2] = assay: Cell free inhibiting activity against Streptococcus pneumoniae 5635(Wild type ribosomes for transcription/translation assay); assay type: functional
# How it was run: (§2)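 Cell-free coupled transcription/translation assay using bacterial ribosome S-30 extracts. Wild-type ribosomes were isolated from the erythromycin-susceptible strain S. pneumoniae 5635. Inhibition is reported as IC50 (µM).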
# Mus musculus [3] = species on record: Mus musculus; assay: Mouse protection tests for effective dose against Staphylococcus aureus 10649 ((erythromycin susceptible strain)) infected mice; assay type: functional
# Mus musculus [4] = species on record: Mus musculus; assay: Effective dose against Streptococcus pneumoniae 6303 (erythromycin susceptible strain); assay type: functional
# Streptococcus pneumoniae [5] = assay: Cell free inhibiting activity against Streptococcus pneumoniae 1813 (methylated ribosomes for transcription/translation assay); assay type: functional
# Streptococcus pneumoniae [6] = assay: Minimum inhibitory concentration against Streptococcus pneumoniae 6303 (erythromycin susceptible strain); assay type: functional; how it was run: as §1
# Staphylococcus aureus [7] = assay: Minimum inhibitory concentration against Staphylococcus aureus A 5278 MLSB-c; assay type: functional; how it was run: as §1
# Streptococcus pneumoniae [8] = assay: Minimum inhibitory concentration against Streptococcus pneumoniae 5649 efflux; assay type: functional; how it was run: as §1
# [9] = Minimum inhibitory concentration against Streptococcus pyogenes PIU2548 efflux; assay type: functional; how it was run: as §1
# Streptococcus pneumoniae [10] = assay: Minimum inhibitory concentration against Streptococcus pneumoniae ATCC 6303 Ery-S; assay type: functional; how it was run: as §1
# Streptococcus pneumoniae [11] = assay: Cell free inhibiting activity against MLSB-resistant strain Streptococcus pneumoniae 1813 (methylated ribosomes for transcription/translation assay)
# [12] = Minimum inhibitory concentration against Streptococcus pneumoniae 5737 MLSB; assay type: functional; how it was run: as §1
# Streptococcus pneumoniae [13] = assay: Cell free inhibiting activity against erythromycin-susceptible strain Streptococcus pneumoniae 5635 (Wild type ribosomes for transcription/translation assay); assay type: functional; how it was run: as §2
# [14] = Minimum inhibitory concentration against Streptococcus pyogenes 930MLSB; assay type: functional; how it was run: as §1
# [15] = Minimum inhibitory concentration against Streptococcus pyogenes EES 61 Ery-S; assay type: functional; how it was run: as §1
# Staphylococcus aureus [16] = assay: Minimum inhibitory concentration against Staphylococcus aureus ATCC 6538PEry-S; assay type: functional; settings: ATCC 6538P; how it was run: as §1
# [17] = Minimum inhibitory concentration againstH. influenzae DILL Amp-R; assay type: functional; settings: Haemophilus influenzae
# How it was run: (§3)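 Whole-cell MIC determined by agar dilution following National Committee for Clinical Laboratory Standards recommendations; values expressed in µg/mL.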
# Staphylococcus aureus [18] = assay: Minimum inhibitory concentration against Staphylococcus aureus A 5177 MLSB-i; assay type: functional; how it was run: as §1
# Mus musculus [19] = species on record: Mus musculus; assay: Mouse protection tests for effective dose against Streptococcus pneumoniae 6303 ((erythromycin susceptible strain)) infected mice; assay type: functional
# Staphylococcus aureus [20] = assay: Minimum against Staphylococcus aureus 10649 (erythromycin susceptible strain); assay type: functional; how it was run: as §1
# Streptococcus pneumoniae [21] = assay: Minimum against Streptococcus pneumoniae 6303 (erythromycin susceptible strain); assay type: functional; how it was run: as §3
# Streptococcus pneumoniae [22] = assay: Cell free inhibiting activity against MLSB-resistant strain Streptococcus pneumoniae 1813 (methylated ribosomes for transcription/translation assay); remark: listed apart in the source
smiles,measurement,setting,value
CC[C@H]1OC(=O)[C@H](C)[C@@H](O[C@H]2C[C@@](C)(OC)[C@@H](O)[C@H](C)O2)[C@H](C)[C@@H](O[C@@H]2O[C@H](C)C[C@H](N(C)C)[C@H]2O)[C@](C)(O)C[C@@H](C)CN(C)[C@H](C)[C@@H](O)[C@]1(C)O [AZITHROMYCIN],MIC,Staphylococcus aureus [1],0.78 mg/L
same,IC50,Streptococcus pneumoniae [2],0.17 µM
same,ED50,Mus musculus [3],24.8 mg/kg
same,ED50,Mus musculus [4],18.8 mg/kg
same,IC50,Streptococcus pneumoniae [5],> 500 µM
same,MIC,Streptococcus pneumoniae [6],0.12 mg/L
CC[C@H]1OC(=O)[C@H](C)[C@@H](O[C@H]2C[C@@](C)(OC)[C@@H](O)[C@H](C)O2)[C@H](C)[C@@H](O[C@@H]2O[C@H](C)C[C@H](N(C)C)[C@H]2O)[C@](C)(O)C[C@@H](C)C(=O)[C@H](C)[C@@H](O)[C@]1(C)O [ERYTHROMYCIN],MIC,Staphylococcus aureus [7],> 100 mg/L
same,MIC,Streptococcus pneumoniae [8],32 mg/L
same,MIC,[9],16 mg/L
same,MIC,Streptococcus pneumoniae [10],0.06 mg/L
same,IC50,Streptococcus pneumoniae [11],> 500 µM
same,MIC,[12],> 128 mg/L
same,IC50,Streptococcus pneumoniae [13],0.12 µM
same,MIC,[14],> 128 mg/L
same,MIC,[15],0.06 mg/L
same,MIC,Staphylococcus aureus [16],0.2 mg/L
same,MIC,[17],8 mg/L
same,MIC,Staphylococcus aureus [18],6.2 mg/L
CC[C@H]1OC(=O)[C@H](C)[C@@H](O[C@H]2C[C@@](C)(OC)[C@@H](O)[C@H](C)O2)[C@H](C)[C@@H](O[C@@H]2O[C@H](C)C[C@H](N(C)C)[C@H]2O)[C@](C)(OC)C[C@@H](C)C(=O)[C@H](C)[C@@H](O)[C@]1(C)O [CLARITHROMYCIN],IC50,Streptococcus pneumoniae [2],0.09 µM
same,ED50,Mus musculus [19],27.9 mg/kg
same,ED50,Mus musculus [3],16.7 mg/kg
same,MIC,Staphylococcus aureus [20],0.2 mg/L
same,MIC,Streptococcus pneumoniae [21],0.03 mg/L
same,IC50,Streptococcus pneumoniae [5],> 500 µM
C=CCO[C@]1(C)C[C@@H](C)C(=O)[C@H](C)[C@@H](O)[C@](C)(O)[C@@H](CC)OC(=O)[C@H](C)[C@@H](O[C@H]2C[C@@](C)(OC)[C@@H](O)[C@H](C)O2)[C@H](C)[C@H]1O[C@@H]1O[C@H](C)C[C@H](N(C)C)[C@H]1O,MIC,Staphylococcus aureus [7],> 100 mg/L
same,MIC,[9],64 mg/L
same,IC50,Streptococcus pneumoniae [13],0.15 µM
same,MIC,[14],> 128 mg/L
same,MIC,Staphylococcus aureus [16],0.78 mg/L
same,MIC,[17],32 mg/L
same,MIC,Staphylococcus aureus [18],12.5 mg/L
same,IC50,Streptococcus pneumoniae [22],> 500 µM
